Test results published in ChEMBL document CHEMBL1759840, “2,3-Substituted quinoxalin-6-amine analogs as antiproliferatives: a structure-activity relationship study” (2011).
One block for each compound: values may come before it. Active and inactive are the calls of the source. No cut-off for these calls is given here.

What was measured:
A549 [1] = experiment: Growth inhibition of human A549 cells at 20 uM after 72 hrs by alamar blue assay; type: functional; conditions: for inhibition of growth at 20 µM: A549, 72 h, read-out: GI
In short: (§1)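 Single-concentration screen at 20 μM with 72 h exposure across a panel of cancer lines: lung A549, pancreatic AsPC1, colon HT29, breast MDA-MB-231, prostate PC3, ovarian SKOV3 and bone U2OS. Growth inhibition read after 72 h.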

ASPC1 [2] = experiment: Growth inhibition of human AsPC1 cells at 20 uM after 72 hrs by alamar blue assay; type: functional; conditions: for inhibition of growth at 20 µM: ASPC1, 72 h, read-out: GI; in short: as §1
HT-29 [3] = experiment: Growth inhibition of human HT-29 cells at 20 uM after 72 hrs by alamar blue assay; type: functional; conditions: for inhibition of growth at 20 µM: HT-29, 72 h, read-out: GI; in short: as §1
MDA-MB-231 [4] = experiment: Growth inhibition of human MDA-MB-231 cells at 20 uM after 72 hrs by alamar blue assay; type: functional; conditions: for inhibition of growth at 20 µM: MDA-MB-231, 72 h, read-out: GI; in short: as §1
PC-3 [5] = experiment: Growth inhibition of human PC3 cells at 20 uM after 72 hrs by alamar blue assay; type: functional; conditions: for inhibition of growth at 20 µM: PC-3, 72 h, read-out: GI; in short: as §1
SK-OV-3 [6] = experiment: Growth inhibition of human SKOV3 cells at 20 uM after 72 hrs by alamar blue assay; type: functional; conditions: for inhibition of growth at 20 µM: SK-OV-3, 72 h, read-out: GI; in short: as §1
U2OS [7] = experiment: Growth inhibition of human U2OS cells at 20 uM after 72 hrs by alamar blue assay; type: functional; conditions: for inhibition of growth at 20 µM: read-out: GI; in short: as §1
A549 [8] = experiment: Growth inhibition of human A549 cells after 72 hrs by alamar blue assay; type: functional; conditions: A549, 72 h
ASPC1 [9] = experiment: Growth inhibition of human AsPC1 cells after 72 hrs by alamar blue assay; type: functional; conditions: ASPC1, 72 h
HT-29 [10] = experiment: Growth inhibition of human HT-29 cells after 72 hrs by alamar blue assay; type: functional; conditions: HT-29, 72 h
MDA-MB-231 [11] = experiment: Growth inhibition of human MDA-MB-231 cells after 72 hrs by alamar blue assay; type: functional; conditions: MDA-MB-231, 72 h
PC-3 [12] = experiment: Growth inhibition of human PC3 cells after 72 hrs by alamar blue assay; type: functional; conditions: PC-3, 72 h
SK-OV-3 [13] = experiment: Growth inhibition of human SKOV3 cells after 72 hrs by alamar blue assay; type: functional; conditions: SK-OV-3, 72 h
U2OS [14] = experiment: Growth inhibition of human U2OS cells after 72 hrs by alamar blue assay; type: functional
MDA-MB-231 [15] = experiment: Induction of apoptosis in human MDA-MB-231 cells assessed as increase in caspase 3/7 activity at 20 uM after 1 hr by luminescence assay; type: functional, cell-based
In short: (§2)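 Caspase 3/7 induction was followed over time, up to 72 h, in MDA-MB-231 and PC3 cells, with etoposide as positive control.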

PC-3 [16] = experiment: Induction of apoptosis in human PC3 cells assessed as increase in caspase 3/7 activity at 20 uM after 1 hr by luminescence assay; type: functional, cell-based; in short: as §2
HeLa [17] = experiment: Induction of apoptosis in human HeLa cells overexpressing Bad3SA assessed as increase in caspase 3/7 activity at 20 uM after 1 hr by luminescence assay; type: functional, cell-based
HeLa [18] = experiment: Induction of apoptosis in human HeLa cells overexpressing Bad3SA assessed as PARP cleavage at 20 uM by Western blotting; type: functional, cell-based
HeLa [19] = experiment: Induction of Mcl-1 dependent apoptosis in doxycycline-stimulated human HeLa cells assessed as condensed nuclei for 12 hrs using Hoechst dye; type: functional, cell-based

SMILES: O=[N+]([O-])c1ccc(NC(=S)Nc2ccc3nc(-c4cccs4)c(-c4cccs4)nc3c2)cc1
growth inhibition (GI) (A549 [1]): inactive | growth inhibition (GI) (ASPC1 [2]): inactive | inhibition of growth at 20 µM (HT-29 [3]): 23.9% | inhibition of growth at 20 µM (MDA-MB-231 [4]): 53.3% | inhibition of growth at 20 µM (PC-3 [5]): 19.5% | growth inhibition (GI) (SK-OV-3 [6]): inactive | inhibition of growth at 20 µM (U2OS [7]): 50.6%

GI50 (A549 [8]): 6.4 µM | GI50 (ASPC1 [9]): 17.3 µM | GI50 (HT-29 [10]): 12.1 µM | GI50 (MDA-MB-231 [11]): 8.4 µM | GI50 (PC-3 [12]): 5.9 µM | GI50 (SK-OV-3 [13]): 16.8 µM | GI50 (U2OS [14]): 10.8 µM
SMILES: O=C(Nc1ccc(Br)cc1)Nc1ccc2nc(-c3ccco3)c(-c3ccco3)nc2c1
inhibition of growth at 20 µM (A549 [1]): > 100% | inhibition of growth at 20 µM (ASPC1 [2]): > 100% | inhibition of growth at 20 µM (HT-29 [3]): 88.6% | inhibition of growth at 20 µM (MDA-MB-231 [4]): > 100% | inhibition of growth at 20 µM (PC-3 [5]): > 100% | inhibition of growth at 20 µM (SK-OV-3 [6]): 94.9% | inhibition of growth at 20 µM (U2OS [7]): > 100% | Activity (MDA-MB-231 [15]): Active | Activity (PC-3 [16]): Active | Activity (HeLa [17]): Active | Activity (HeLa [18]): Active | Activity (HeLa [19]): Dose-dependent effect

SMILES: Cc1ccc(S(=O)(=O)N(c2ccc3nc(-c4cccs4)c(-c4cccs4)nc3c2)S(=O)(=O)c2ccc(C)cc2)cc1
growth inhibition (GI) (A549 [1]): inactive | growth inhibition (GI) (ASPC1 [2]): inactive | growth inhibition (GI) (HT-29 [3]): inactive | growth inhibition (GI) (MDA-MB-231 [4]): inactive | growth inhibition (GI) (PC-3 [5]): inactive | growth inhibition (GI) (SK-OV-3 [6]): inactive | growth inhibition (GI) (U2OS [7]): inactive

SMILES: O=C(Nc1ccc2nc(-c3ccco3)c(-c3ccco3)nc2c1)N1CCCC1
inhibition of growth at 20 µM (A549 [1]): 23.3% | inhibition of growth at 20 µM (ASPC1 [2]): 11.6% | inhibition of growth at 20 µM (HT-29 [3]): 16.7% | inhibition of growth at 20 µM (MDA-MB-231 [4]): 18.2% | inhibition of growth at 20 µM (PC-3 [5]): 53.1% | inhibition of growth at 20 µM (SK-OV-3 [6]): 16.9% | inhibition of growth at 20 µM (U2OS [7]): 46.5%

SMILES: Cc1nc2ccc(NC(=O)N3CCCC3)cc2nc1C
growth inhibition (GI) (A549 [1]): inactive | growth inhibition (GI) (ASPC1 [2]): inactive | growth inhibition (GI) (HT-29 [3]): inactive | growth inhibition (GI) (MDA-MB-231 [4]): inactive | growth inhibition (GI) (PC-3 [5]): inactive | growth inhibition (GI) (SK-OV-3 [6]): inactive | growth inhibition (GI) (U2OS [7]): inactive

SMILES: O=[N+]([O-])c1ccc(NC(=S)Nc2ccc3nc(-c4ccco4)c(-c4ccco4)nc3c2)cc1
inhibition of growth at 20 µM (A549 [1]): 19.2% | growth inhibition (GI) (ASPC1 [2]): inactive | inhibition of growth at 20 µM (HT-29 [3]): 42% | inhibition of growth at 20 µM (MDA-MB-231 [4]): 9% | inhibition of growth at 20 µM (PC-3 [5]): 43.4% | growth inhibition (GI) (SK-OV-3 [6]): inactive | inhibition of growth at 20 µM (U2OS [7]): 32.2%

SMILES: Cc1ccc(S(=O)(=O)c2c(N)ccc3nc(C)c(C)nc23)cc1
growth inhibition (GI) (A549 [1]): inactive | growth inhibition (GI) (ASPC1 [2]): inactive | growth inhibition (GI) (HT-29 [3]): inactive | growth inhibition (GI) (MDA-MB-231 [4]): inactive | growth inhibition (GI) (PC-3 [5]): inactive | growth inhibition (GI) (SK-OV-3 [6]): inactive | growth inhibition (GI) (U2OS [7]): inactive
